# An excerpt weighted towards active compounds, which were near 3.1% of everything screened.
# Cneo AK release: Cryptococcus neoformans cell lysis inducers, primary screen, AK release luminescence, single concentration; C. neoformans lysis, adenylate kinase release luminescence, 4 h; normalised: neutral wells 0, clomiphene wells 100; lysis activity, % at 15 µM; 360,000 tested, 0.2% active;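 active means mean lysis activity across replicates of at least 80%, whatever share of replicates individually reach that level; inactive means mean lysis activity below 80%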
#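 read-out = cell lysis signal | test system = log-phase Cryptococcus neoformans yeast cells | input = cells at 5 × 10^6 per mL | medium = fresh YPD growth medium | signal = luminescent adenylate kinase detection reagent | timing = 4 h at 37 °C static, read 1 h later | dosing = single dose | controls = Clomiphene as positive lysis control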
# GSIS activator: GLuc luminescence reporter in INS-1E cells, primary screen for activators of glucose-dependent secretion of insulin; AID 743287, 2014; INS-1E GLuc reporter insulin secretion, 2-3 h; 370,000 tested, 0.61% active; activation, % at 16.6 µM;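 active means lowest replicate activation of at least 40%, so every replicate reaches that level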;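 further: 0% = median of neutral control wells and 100% = median of IBMX positive control wells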
# miR122 inh: miR-122 Renilla sensor signal increase in Huh7, primary screen, miR-122 inhibitor project, cell-based, single point, plate reader; 340,000 tested, 0.3% active; activation (reporter increase), % at 12.5 µM; Huh7 miR-122 Renilla luciferase sensor, 48 h; neutral wells = 0, positive control = 100;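 active means mean replicate activation score at least 90 and every replicate individually at or above 90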;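 further: higher luciferase means less miR-122 activity so hits act as miR-122 inhibitors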
# CFTR F508del cor: F508del CFTR correction, initial screen, CFBE line, single point; 350,000 tested, 0.36% active; CFBE cells, YFP halide quenching; stimulated with forskolin plus potentiator P3; % fluorescence drop versus neutral controls; AID 720511, 2013; activity (quench increase), % at 7.58 µM;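 active means mean added fluorescence quench of at least 8% versus neutral control, with both replicates also reaching 8%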;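 further: cells transiently co-express mutant CFTR-F508del with the halide-sensitive YFP; corrector assay measuring rescue of mutant channel to the surface after 24 h compound exposure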
# rRNA inh HTS: reduced GFP signal of wild-type E. coli, primary screen, bacterial rRNA inhibitor project, GFP/RFP fluorescence, OD600, single point. 350,000 tested, 1.6% active. GFP signal change (wild-type ribosome), % (concentration not given with the values). AID 720706, 2013. E. coli WT GFP vs humanized-ribosome RFP mutants, 24 h; hits give low values; DMSO median 0, no signal -100;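 active means significant combined selectivity score with lowered wild-type GFP, culture density cut under 30%, mutant RFP and density less affected; inactive means any of these conditions unmet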
# HIV Env fusion: inhibitors of HIV-1 Env-driven cell-cell fusion, primary screen, HeLa-JRFL effector, CEM21 target cells, luciferase; inhibition, % at 12.3 µM; 360,000 tested, 1.1% active; AID 651610, 2012;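 active means mean replicate inhibition score of at least 50 and every replicate individually at or above 50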;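 further: 0% = plate neutral controls and 100% = maraviroc near 300 nM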
# Numbers without * were called inactive; i = inactive; x = no result given; + = active, no number; [ ] = another dose, or the depositor's remark.
SMILES,Cneo AK release,GSIS activator,miR122 inh,CFTR F508del cor,rRNA inh HTS,HIV Env fusion
C[C@@H]1CN([C@H](C)CO)C(=O)Cc2cc(NC(=O)C3CC3)ccc2O[C@@H]1CN(C)S(C)(=O)=O,1,4,1[16.7 µM],0,4,-4[16.7 µM]
COc1ccccc1OCCn1cc(/C=N/NC(=O)c2ccncc2)c2ccccc21,5,1,-2,-3,-28*,20
C[C@H](CO)N1C[C@H](C)[C@H](CN(C)C(=O)Nc2ccc(C(F)(F)F)cc2)Oc2ccc(NC(=O)NC3CCCCC3)cc2CC1=O,2,-16,10[16.7 µM],0,1,-8[16.7 µM]
N#C[C@@H]1[C@H](c2ccc(C3=CCCCC3)cc2)[C@H](CO)N1C(=O)NC1CCCCC1,0,-45,x,-1,5,7[16.7 µM]
O=[N+]([O-])c1ccc(Cc2ccc([N+](=O)[O-])cc2)cc1,x,x,-9,x,2,-10
Cc1ccc(NC(=O)COc2ccccc2C#N)cc1S(=O)(=O)N1CCCCCC1,1,-28,-8,0,-25*,2
CC=Cc1ccc2n(c1=O)C[C@H]1[C@H](CO)[C@@H](C(=O)N(C)C)N(CCC)[C@@H]21 (mixture of isomers),x,8,x,2,3,x
CO[C@@H]1CN(C)C(=O)c2ccc(NC(=O)C3CCOCC3)cc2OC[C@@H](C)N(C(=O)C2CCOCC2)C[C@H]1C,-2,8,-1[16.7 µM],-2,2,x
CCCNC(=O)N(C)C[C@@H]1Oc2cc(-c3ccccc3F)ccc2S(=O)(=O)N([C@H](C)CO)C[C@@H]1C,8,3,x,1,-7,-11[16.7 µM]
COc1cccc(S(=O)(=O)Nc2ccc3c(c2)[C@H]2C[C@H](CC(=O)NCc4cccc(F)c4)O[C@@H](CO)[C@H]2O3)c1,94*,7,30[16.7 µM],-2,-5,28[16.7 µM]
CC(C)NC(=O)C(=O)Nc1ccc2c(c1)N(S(=O)(=O)c1cccs1)CCC2,2,5,-1,-1,-18*,-1
Cc1ccc(-c2nnc(Nc3ccc(O)cc3)c3ccccc23)cc1S(=O)(=O)NCCO,-1,11,49,1,-19,16
O=C(C[C@@H]1C=C[C@@H](NC(=O)Nc2cc(F)ccc2F)[C@H](CO)O1)NCCCN1CCOCC1,103*,6,-5[16.7 µM],0,2,-2[16.7 µM]
CCOC(=O)c1c2ccc(OCC(=O)N/N=C/c3ccc(C)cc3)cc2n2ccccc12,x,x,1,x,x,x
Fc1ccc(-c2nnc(-c3ccc4ccccc4c3)o2)cc1,-18,55,-9,6,-6.9*,i
CC(C)c1ccc(OCC(=O)NC(C)c2ccccc2)cc1 (stereo not given),-4,x,1,-1,0,14
N#Cc1cccc(-c2ccc(C3[C@H]4CNC[C@@H]3N4S(=O)(=O)c3ccccc3)cc2)c1 (stereo not given in full),x,-8,x,0,-3,x
Cc1ccc(-n2cc(-c3ccccc3)c3c(N4CCOCC4)ncnc32)cc1,x,-7,x,8.2*,-8,30
Clc1ccc(CSc2nnc(-c3ccncc3)o2)cc1,5,x,6,x,x,63*
C[C@@H]1CN([C@@H](C)CO)C(=O)Cc2cc(NC(=O)Cc3ccccc3)ccc2O[C@@H]1CN(C)S(=O)(=O)c1ccc(F)cc1,-1,-18,-4[16.7 µM],-2,1,x
COc1ccc(NC(=O)N(C)C[C@@H]2Oc3ccc(NC(=O)c4ccncc4)cc3C(=O)N([C@H](C)CO)C[C@H]2C)cc1,1,8,-4[16.7 µM],0,4,-11[16.7 µM]
COc1cccc(S(=O)(=O)N2CCCCN3[C@H](CO)[C@@H](c4ccc(C#CCC(C)C)cc4)[C@@H]3C2)c1,78,0,0[16.7 µM],0,-4,x
Cc1ccccc1NS(=O)(=O)c1cc(C(=O)Nc2cccc(N(C)S(C)(=O)=O)c2)ccc1C,1,10,x,x,x,33
C[C@H](CO)N1C[C@H](C)[C@@H](CN(C)C(=O)Nc2ccc3c(c2)OCO3)Oc2ccc(NS(=O)(=O)c3cccs3)cc2C1=O,100*,5,15[16.7 µM],-2,-1,x
C[C@H]1CN([C@@H](C)CO)C(=O)Cc2cc(NC(=O)CCCCCC(=O)Nc3ccccc3N)ccc2O[C@H]1CN(C)Cc1ccc2c(c1)OCO2,94*,13,61[16.7 µM],4,-3,12[16.7 µM]
SMILES,Cneo AK release,GSIS activator,miR122 inh,CFTR F508del cor,rRNA inh HTS,HIV Env fusion
O=C(C1CCCC1)N1CCCCN2[C@@H](CO)[C@H](c3ccc(C#CC4CC4)cc3)[C@@H]2C1,1,x,-25[16.7 µM],1,x,x
CN1C(=O)c2cc(NC(=O)c3cccs3)ccc2OC[C@H]2O[C@@H](CC(=O)N3CCCCC3)CC[C@@H]21,0,-5,28[16.7 µM],-1,-1,9[16.7 µM]
CNC(=O)C[C@H]1CC[C@H]2[C@@H](COc3ccc(NC(=O)Nc4cccc(C)c4)cc3C(=O)N2C)O1,6,3,7[16.7 µM],1,8,x
Cc1ccc(NS(=O)(=O)c2cccc(C(=O)N(C)Cc3cccs3)c2)cc1,2,-16,100*,1,-1,-7
CCc1ccccc1Nc1nc(N)nc(CSCC(=O)Nc2ccc(C)c(C)c2)n1,2,-17,-4,0,-28,71*
COc1cccc(NC(=O)N2C[C@H](O)COC[C@@H]3O[C@H](CC(=O)N(C)C)CC[C@H]32)c1,0,5,-5[16.7 µM],-4,1,-2[16.7 µM]
O=C(CCNS(=O)(=O)c1ccccc1)N1CCCCCC1,-1,8,1,0,7,-8
O=[N+]([O-])c1ccccc1CNC(Cc1ccccc1)c1ccccc1 (stereo not given),1,-10,-4,-3,-30*,x
NC1=NC[C@H](CC2CCCCC2)N1CCc1cc(C(F)(F)F)cc(C(F)(F)F)c1,0,+,3,3,-57,-2
COc1ccc2nc(NC(=O)Nc3ccccc3OC)sc2c1,-1,0,1,3,0,-493
CO[C@H]1CN(C)C(=O)c2ccc(NC(=O)C3CC3)cc2OC[C@@H](C)N(CC2CCCC2)C[C@@H]1C,-6,-15,x,-1,-3,x
CO[C@H]1CN(C)C(=O)c2ccc(NC(=O)C3CCCCC3)cc2OC[C@@H](C)NC[C@@H]1C,-1,1,-2[16.7 µM],3,-2,x
C[C@H]1CN([C@@H](C)CO)C(=O)Cc2cc(NC(=O)Nc3ccccc3)ccc2O[C@H]1CN(C)C(=O)Nc1ccc2c(c1)OCO2,102*,-12,10[16.7 µM],-1,2,-13[16.7 µM]
CC=Cc1ccc2n(c1=O)C[C@H]1[C@H](CO)[C@@H](C(=O)N3CCOCC3)N(CC3CC3)[C@@H]21 (mixture of isomers),84*,3,x,x,0,x
CCNC(=O)[C@@H]1[C@@H](CO)[C@@H]2Cn3c(ccc(C4=CCCC4)c3=O)[C@@H]2N1C(=O)C1CC1,1,4,x,x,2,9[16.7 µM]

# Screens deposited in PubChem BioAssay by Broad Institute.
